The nature of this data set: Toxicity liver stage against HepG2, at 10uM. Further details: test concentration 10 uM, cell line HepG2-A16-CD81EGFP. The format is cell-based. Conditions: human, HepG2-A16-CD81EGFP cells; read-out: INHIBITION
Put shortly: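 Uninfected HepG2-A16-CD81EGFP cells, 3 × 10^3 per well, 1536-well, plated on prespotted compound at 10 μM final, parasite-free screening media added to match infected plates; puromycin 10 μM positive, DMSO 0.5% negative; run in parallel with 48 h PbLuc assay at 37 °C, 5% CO2; viability by CellTiter-Glo luminescence, normalized to controls.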
On to `O=C(NC[C@H]1OC[C@@H](NC2COC2)[C@@H]1O)c1cccs1`, for which the cytotoxicity at 10 µM came to 0.0331%. Regarding `CN1CC=C(c2noc(CCC(=O)N3CCc4ccccc43)n2)CC1`, the cytotoxicity at 10 µM came to 7.22%.

`Cc1nc(NC(=O)CN2C(=O)c3ccccc3NC2C(C)C)sc1C` (stereo not given): the cytotoxicity at 10 µM stood at 0.585%.

Take `C[C@@H](O)CNc1c(NCc2ccco2)c(=O)c1=O`: the cytotoxicity at 10 µM is -7.58%. Take `Cn1ccc2c(C(=O)NC3CN4CCC3CC4)cccc21` (stereo not given): the cytotoxicity at 10 µM was -46.8%.

For `O=C1CSC(c2ccccc2)c2c(n(C3CCOCC3)[nH]c2=O)N1` (stereo not given), the cytotoxicity at 10 µM is -4.69%. Consider `Cc1ccnc(OC[C@]23COC[C@H]2CN(C(=O)c2cnccn2)C3)n1`, for which the cytotoxicity at 10 µM was -7.1%. As to `O=C(N1CCCC1)N1Cc2nccn2CC(Cn2ncccc2=O)C1` (stereo not given), the cytotoxicity at 10 µM was found to be 3.39%.

For `Cc1occc1C(=O)N1C[C@@H](C(=O)NCc2ccco2)C[C@H]2OCC[C@H]21`, the cytotoxicity at 10 µM worked out at 1.08%.

Regarding `O=C(O)c1nc(SCc2ccccc2)ncc1Br`, the cytotoxicity at 10 µM stood at 0.231%. The value for `COc1ccc(C2SCC(=O)Nc3n[nH]cc32)c(OC)c1OC` (stereo not given) was 4.68%. As to `CCOc1cc(=O)n2c(c1C(=O)OCc1ccc(C)cc1)CCCC2`, the cytotoxicity at 10 µM is 3.11%. Regarding `COC(=O)c1cc2c(OC)c(OC)c(OC)cc2[nH]1`, the cytotoxicity at 10 µM is -0.555%. `Cn1c(=O)[nH]c(=O)n2c(CC(=O)Nc3ccccc3)cnc12`: the cytotoxicity at 10 µM turned out to be 5.81%. In the case of `O=C(c1cc2c(s1)CCC2)N1CCC(c2ccncc2)CC1`, the cytotoxicity at 10 µM came to 39.7%.

In the case of `CNc1ccc(CC2CCCN(C(=O)c3cnccn3)C2)nn1` (stereo not given), the cytotoxicity at 10 µM is -9.27%. In the case of `CNc1ncccc1CN1CCCCC1c1ccnc(N)n1` (stereo not given), the cytotoxicity at 10 µM is -12.3%. As for `Cc1ncccc1Oc1nccnc1C1CCN(S(C)(=O)=O)CC1`, the cytotoxicity at 10 µM is -7.88%. Consider `CC(C)(C)CN1CCCC12Cc1ccccc1CNC2=O` (stereo not given), for which the cytotoxicity at 10 µM was found to be 22.1%. On to `CCn1cnnc1CNC(=O)NC(c1ccc(OC)cc1)C1CC1` (stereo not given), for which the cytotoxicity at 10 µM was 1.77%. Consider `CC(C)N(C)CCCNC(=O)c1cnn(C(C)(C)C)c1C(F)(F)F`, for which the cytotoxicity at 10 µM was 7.25%. For the compound `Cc1nc(CN2CCCN(CC(=O)N(C)C(C)(C)C#N)CC2)no1`, the cytotoxicity at 10 µM came to 9.5%. For `N#Cc1cc(Cl)ccc1N1CCOC(C(N)=O)C1` (stereo not given), the cytotoxicity at 10 µM is 11.7%. For the compound `Cn1nc(C(C)(C)C)cc1NC(=O)CSc1nnc[nH]1`, the cytotoxicity at 10 µM stood at 0.353%. Regarding `CC1CN(C)CCN1C(=O)Cc1cc(Cl)c2c(c1)OCCO2` (stereo not given), the cytotoxicity at 10 µM is -3.47%.

Take `CN(C)CCOc1ccc(N(C)S(=O)(=O)c2cnn(C)c2)cc1`: the cytotoxicity at 10 µM was -13.3%. In the case of `CCNc1cc2c(nn1)CCN(C(=O)c1cc3c(s1)CCOC3)C2`, the cytotoxicity at 10 µM was -8.51%.

As to `Cc1cnn(C2CN(CC(O)COCc3ccc4c(c3)OCO4)C2)c1` (stereo not given), the cytotoxicity at 10 µM is -5.41%. On to `CCN(C)S(=O)(=O)N1CCCC1CC(=O)c1cccs1` (stereo not given), for which the cytotoxicity at 10 µM is -29%. As to `C=C(C)CN1CCC(NC(=O)Nc2cc(C(N)=O)ccc2OC)CC1`, the cytotoxicity at 10 µM is 10.8%.

For the compound `COCCCC(=O)NC1(c2cccc(Br)c2)CC1`, the cytotoxicity at 10 µM worked out at 2.11%.

As for `COc1cccc(OCC(=O)NS(=O)(=O)c2cc(F)ccc2F)c1`, the cytotoxicity at 10 µM was 7.53%. The figure for `CC(C)c1nnc(NC(=O)NC2CCOc3ccccc32)s1` (stereo not given) is 18.1%; for `CC(c1cccc(O)c1)N(C)S(=O)(=O)c1cccnc1` (stereo not given) it is 9.46%. Take `O=C(c1ncoc1C1CCCO1)N1CC2(CCCC2)c2ccccc21` (stereo not given): the cytotoxicity at 10 µM came to 3.13%. With `COC(=O)NCC(=O)NCC1(c2c(F)cccc2F)CCCC1`, the cytotoxicity at 10 µM was -3.56%.

On to `CCCn1nnnc1COc1ccc(C(=O)OC)cc1`, for which the cytotoxicity at 10 µM is -5.58%. Turning to `c1cnnc(NCC2CN(CCn3cncn3)CCO2)c1` (stereo not given), the cytotoxicity at 10 µM is -3.16%.

Regarding `CC(C)COC(C)C(=O)NCc1ccccc1Cn1ccnc1` (stereo not given), the cytotoxicity at 10 µM was found to be 4.9%. As for `O=C(NCCNCC1CNc2ccnn2C1)c1ccc(F)cc1` (stereo not given), the cytotoxicity at 10 µM was -8.75%.

In the case of `CCc1ccc(CN2CCC3(CC(C(=O)NCC(C)C)=NO3)C2)o1` (stereo not given), the cytotoxicity at 10 µM is 6.46%. Take `O=c1ccc2c([nH]1)CCC(NS(=O)(=O)C1CC1)C2` (stereo not given): the cytotoxicity at 10 µM is 3.66%. Take `Cc1cc(C(=O)N2CCn3cc(CN4CCN(C)CC4)nc3C2)no1`: the cytotoxicity at 10 µM is -74.7%.

Consider `CN1CCN(Cc2cnc3n2CCN(C(=O)c2ccnnc2)C3)CC1`, for which the cytotoxicity at 10 µM was -81.1%. With `CCn1cc2c(n1)C(COC)CN(C(=O)c1ccccn1)C2` (stereo not given), the cytotoxicity at 10 µM turned out to be 2.61%.

Consider `COc1cccc(OC)c1-c1ccnc2cc(CC(=O)N(C)C)nn12`, for which the cytotoxicity at 10 µM is -8.86%.

Turning to `CCc1nn(C)c(Cl)c1CN(CCOC)Cc1cnn(C)c1`, the cytotoxicity at 10 µM is -6.5%. The value for `Cn1c(Cn2ccnc2)nnc1C1CCCN(Cc2ccncc2)C1` (stereo not given) was 12.1%; that for `Cc1cc(Cl)ccc1C(=O)N[C@H]1CN(S(C)(=O)=O)C[C@@H]1C1CC1` was 8.9%; that for `O=C1CN(Cc2cn(CC3CCN(C4CCSCC4)CC3)nn2)CCN1` was -48.2%. Turning to `CC(C)=CCN1CCN(C(=O)c2snnc2C)[C@H]2CS(=O)(=O)C[C@H]21`, the cytotoxicity at 10 µM is -0.987%. On to `COC1CCN(S(=O)(=O)N2CCC3(CCCNC3=O)C2)CC1` (stereo not given), for which the cytotoxicity at 10 µM came out at 1.1%. With `COc1ccc(-c2cccc(-c3ccn(CCCN(C)C)n3)c2)nn1`, the cytotoxicity at 10 µM is -1.01%.

Turning to `Cc1cc(CN(C)CC2(O)CCCN(CCC3CCCCC3)C2=O)no1` (stereo not given), the cytotoxicity at 10 µM is -14.4%.

For the compound `CCCc1nccn1-c1ccncc1`, the cytotoxicity at 10 µM is 17.3%. Take `O=C(O)[C@@H]1CN(Cc2ccc3nsnc3c2)C[C@H]1c1cccnc1`: the cytotoxicity at 10 µM was determined as 4.46%. For the compound `O=C(C1CC1)N1C[C@H]2CNC[C@@]2(C(=O)NCCCc2ccccc2)C1`, the cytotoxicity at 10 µM was -0.371%.

In the case of `CN(C)C[C@H]1CC[C@@H](Cc2ccc3c(cnn3C)c2)O1`, the cytotoxicity at 10 µM is -1.07%.

In the case of `CCc1cn[nH]c1C1CCCN(C(=O)c2cc(C(C)C)on2)C1` (stereo not given), the cytotoxicity at 10 µM was -8.6%. For the compound `COC(=O)c1ccn(CC(=O)Nc2nn(CC3CC3)c3ccccc23)n1`, the cytotoxicity at 10 µM turned out to be 4.95%.

Consider `Cc1nc2c(c(N3CCN(c4ncccc4C(N)=O)CC3)n1)CCNC2`, for which the cytotoxicity at 10 µM was -4.69%. Take `CN1CC=C(CCN(C)C(=O)CCc2ccccc2)CC1`: the cytotoxicity at 10 µM was -5.84%.

For the compound `CN1CC2(CCN(C(=O)c3ccc4c(=O)n(C)cnc4c3)CC2)CC1=O`, the cytotoxicity at 10 µM amounted to 5.58%. The figure for `Cc1ccccc1-c1noc(-c2ccc(NCC3COCCO3)nc2)n1` (stereo not given) is 3.41%; for `CCCc1cncnc1N1CCCC2(CCC(=O)N(C3CCCC3)C2)C1` (stereo not given) it is 0.887%. The figure for `O[C@@]1(CN2CCN(Cc3ccncc3)CC2)CCCN2CCCC[C@@H]21` is 8.91%; for `CCN(CC1CCOCC1)C(=O)CCNC(=O)c1ccccc1F` it is -43.1%. The figure for `Cc1nn(CCO)cc1CN1CCC(C(C)N2CCCC2)CC1` (stereo not given) is -1.04%; for `CC(Cn1cncn1)NCc1n[nH]c2c1CCCCC2` (stereo not given) it is -4.39%. Take `Cc1nccn1Cc1nnc(C2CCCN(Cc3ccncc3)C2)n1C` (stereo not given): the cytotoxicity at 10 µM was -1.63%. Take `CCc1nccn1C1CCCN(C(=O)CCOCC(F)(F)F)C1` (stereo not given): the cytotoxicity at 10 µM was -9.39%. For the compound `CCc1nc2n(n1)CC(NCc1ccnc(-c3ccccc3)n1)CC2` (stereo not given), the cytotoxicity at 10 µM was -8.3%. Take `c1ccc(-c2nc(CN3CCCC3Cn3cncn3)cs2)cc1` (stereo not given): the cytotoxicity at 10 µM was -14%. For the compound `CCN1CCN(C2CCN(Cc3c(C)noc3C)CC2)C1=O`, the cytotoxicity at 10 µM is -7.85%. The value for `c1ccc(-c2nnc(CNCCn3cccn3)o2)cc1` was -10.7%; that for `O=C(NCCN1CCOCC1)NCC(O)c1cccc(F)c1` (stereo not given) was -9.24%. Take `O=C(NCCn1ccnc1)N1CCN(c2nccs2)CC1`: the cytotoxicity at 10 µM is -3.68%. `CCOc1ncccc1C(=O)N1CCCC1c1c(C)nn(C)c1OC` (stereo not given): the cytotoxicity at 10 µM is -13%. On to `CN(C)c1ncc(CN2CCC(O)(c3ccccc3F)CC2)cn1`, for which the cytotoxicity at 10 µM turned out to be 2.4%. For the compound `CCCSc1ncc(CN(C)CCN2CCCCC2)cn1`, the cytotoxicity at 10 µM was -1.39%. Turning to `Cn1ccnc1C(=O)N1CCC2(CC1)CC(Oc1cccnc1)CO2` (stereo not given), the cytotoxicity at 10 µM is 3.04%. On to `Cc1nc(CN2CCN(C)C(=O)C23CCN(C(C)C)CC3)cs1`, for which the cytotoxicity at 10 µM worked out at 2.33%. The figure for `CC1CCN(C(=O)C2(Cc3cc(C4CCOC4)no3)CCNCC2)CC1` (stereo not given) is -3.04%; for `CCN(CC)S(=O)(=O)N1CCc2nc(C3CCNCC3)ncc2C1` it is -5.66%. In the case of `O=C(NCC1CCOCC1)[C@H]1C[C@@H]2CCN(Cc3ccccc3)C[C@H]2O1`, the cytotoxicity at 10 µM is 1.03%.

Turning to `Cc1cccc(N2CCOCC3(C2)CN(c2ccoc2)C(=O)CO3)n1` (stereo not given), the cytotoxicity at 10 µM came out at 4.39%.

For `c1ccc(CN2CCC3(CC2)CCN(Cc2cccnc2)C3)nc1`, the cytotoxicity at 10 µM was -78.6%. The value for `O=C1[C@H]2CN(Cc3nccs3)C[C@H]2CN1c1ccsc1` was 3.06%; that for `COc1cc(N2C[C@H]3CCC[C@@H](CN(C)C)[C@H]3C2)ncn1` was -78.3%.

`CNC(=O)c1cc2c(nc1NCC1CC1)CCN(c1ccncn1)CC2`: the cytotoxicity at 10 µM was 3.17%. `c1ccc(O[C@@H]2CO[C@@]3(CCCN(CC4CCOCC4)C3)C2)nc1`: the cytotoxicity at 10 µM was -82.6%. In the case of `O=C1CO[C@@H]2CN(Cc3nccs3)C[C@H]2N1Cc1ccncc1`, the cytotoxicity at 10 µM was -66.6%. For `O=C(NC1CCCC1)[C@@H]1CN(Cc2nccs2)C[C@H]2OCC[C@H]21`, the cytotoxicity at 10 µM was found to be 4.91%. As to `COc1ccc(CN2C[C@@H]3OCCN(c4ncccn4)[C@@H]3C2)cc1`, the cytotoxicity at 10 µM was 4.71%. Turning to `FC(F)(F)CCc1ccnc(NC2CCC(n3cnnc3)CC2)n1` (stereo not given), the cytotoxicity at 10 µM was -6.71%.

For the origin of these results see ChEMBL document CHEMBL4513216, “Probing the Open Global Health Chemical Diversity Library for Multistage-Active Starting Points for Next-Generation Antimalarials” (ACS Infect Dis, 2020).
